Source: ChEMBL document CHEMBL2434837, “Anticancer evaluation of some newly synthesized N-nicotinonitrile derivative” (Eur J Med Chem, 2013)
Values after ≈ are worked out from the molar mass of the structure shown. Active and inactive are the calls of the source. The calls are words filed in the database; no cut-off is given here.

Assays:
MCF7 [1] = assay: Inhibition of uPA protein expression in human MCF7 cells at 0.1 time compound IC50 after 48 hrs by ELISA; assay type: functional
In short: (§1)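 Cells exposed 48 h to compound. Culture medium collected and spun at 2000 xg for 10 min to remove debris. Sandwich ELISA for human uPA: sample 2 h, biotinylated anti-uPA 1 h at 25 °C, streptavidin-peroxidase 30 min, chromogen, then stop solution, absorbance read at 450 nm. uPA level expressed as percent change relative to DMSO-treated control cells.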

A549 [2] = assay: Cytotoxicity against human A549 cells after 48 hrs by SRB assay; assay type: functional, cell-based
In short: (§2)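 Cells from ATCC, kept in DMEM with 10% heat-inactivated fetal calf serum, penicillin and streptomycin at 37 °C, 5% CO2. Seeded at 10^4 cells/well and left 24 h to attach. Compounds in DMSO (1 mg/ml stock) added at several concentrations, triplicate wells per dose, 48 h exposure. Then fixed, stained 30 min with 0.4% SRB in 1% acetic acid, and dye recovered in Tris-EDTA for absorbance. IC50 derived from surviving fraction versus concentration.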

A549 [3] = assay: Inhibition of uPA protein expression in human A549 cells at 0.1 time compound IC50 after 48 hrs by ELISA; assay type: functional; in short: as §1
MCF7 [4] = assay: Cytotoxicity against human MCF7 cells after 48 hrs by SRB assay; assay type: functional, cell-based; in short: as §2
HepG2 [5] = assay: Inhibition of uPA protein expression in human HepG2 cells at 0.1 time compound IC50 after 48 hrs by ELISA; assay type: functional; in short: as §1
HepG2 [6] = assay: Cytotoxicity against human HepG2 cells after 48 hrs by SRB assay; assay type: functional, cell-based; in short: as §2
[7] = Homo sapiens, MCF7, 48 h, read-out: IC50
[8] = Homo sapiens, HepG2, 48 h, read-out: IC50

## N#Cc1c(-c2ccc(Cl)cc2)cc(-c2ccc(Cl)cc2)n(CC(O)CCl)c1=O (stereo not drawn)
MCF7 [1]
  inhibition (INH): 82%
A549 [2]; a549
  IC50: Not Active
A549 [3]
  inhibition: inactive
MCF7 [4]; [7]
  IC50: 4.6 µg/mL (≈ 10.6 µM)
HepG2 [5]
  inhibition (INH): 67%
HepG2 [6]; [8]
  IC50: 4.8 µg/mL (≈ 11.1 µM)

## N#Cc1c(-c2ccc(Cl)cc2)cc(-c2ccc(Cl)cc2)n([C@@H]2O[C@H](CO)[C@@H](O)[C@H]2O)c1=O
MCF7 [1]
  inhibition (INH): 60%
A549 [2]; a549
  IC50: Not Active
A549 [3]
  inhibition: inactive
MCF7 [4]; [7]
  IC50: 5.7 µg/mL (≈ 12 µM)
HepG2 [5]
  inhibition (INH): 56%
HepG2 [6]; [8]
  IC50: 6.9 µg/mL (≈ 14.6 µM)

## C#CCn1c(-c2ccc(Cl)cc2)cc(-c2ccc(Cl)cc2)c(C#N)c1=O
MCF7 [1]
  inhibition (INH): 7%
A549 [2]; a549
  IC50: Not Active
A549 [3]
  inhibition: inactive
MCF7 [4]; [7]
  IC50: 16.7 µg/mL (≈ 44 µM)
HepG2 [5]
  inhibition (INH): 5%
HepG2 [6]; [8]
  IC50: 18.3 µg/mL (≈ 48.3 µM)

## N#Cc1c(-c2ccc(Cl)cc2)cc(-c2ccc(Cl)cc2)[nH]c1=O
MCF7 [1]
  inhibition: inactive
A549 [2]; a549
  IC50: Not Active
A549 [3]
  inhibition: inactive
MCF7 [4]; mcf7
  IC50: Not Active
HepG2 [5]
  inhibition: inactive
HepG2 [6]; hepg2
  IC50: Not Active

## N#Cc1c(-c2ccc(Cl)cc2)cc(-c2ccc(Cl)cc2)n(Cc2ccccc2)c1=O
MCF7 [1]
  inhibition (INH): 86%
A549 [2]; a549
  IC50: Not Active
A549 [3]
  inhibition: inactive
MCF7 [4]; [7]
  IC50: 3.65 µg/mL (≈ 8.46 µM)
HepG2 [5]
  inhibition (INH): 83%
HepG2 [6]; [8]
  IC50: 4.2 µg/mL (≈ 9.74 µM)

## COc1cccc2c1C(=O)c1c(O)c3c(c(O)c1C2=O)C[C@@](O)(C(=O)CO)C[C@@H]3O[C@H]1C[C@H](N)[C@H](O)[C@H](C)O1 [DOXORUBICIN]
MCF7 [1]
  inhibition (INH): 91%
A549 [2]; Homo sapiens, A549, 48 h, read-out: IC50
  IC50: 4.11 µg/mL (≈ 7.56 µM)
A549 [3]
  inhibition (INH): 82%
HepG2 [5]
  inhibition (INH): 88%
HepG2 [6]; [8]
  IC50: 3.9 µg/mL (≈ 7.18 µM)

## N#Cc1c(-c2ccc(Cl)cc2)cc(-c2ccc(Cl)cc2)n(CC2CO2)c1=O (stereo not drawn)
MCF7 [1]
  inhibition (INH): 77%
A549 [2]; a549
  IC50: Not Active
A549 [3]
  inhibition: inactive
MCF7 [4]; [7]
  IC50: 5 µg/mL (≈ 12.6 µM)
HepG2 [5]
  inhibition (INH): 63%
HepG2 [6]; [8]
  IC50: 6.2 µg/mL (≈ 15.6 µM)

## N#CCn1c(-c2ccc(Cl)cc2)cc(-c2ccc(Cl)cc2)c(C#N)c1=O
MCF7 [1]
  inhibition: inactive
A549 [2]; a549
  IC50: Not Active
A549 [3]
  inhibition: inactive
MCF7 [4]; mcf7
  IC50: Not Active
HepG2 [5]
  inhibition: inactive
HepG2 [6]; hepg2
  IC50: Not Active

## N#Cc1c(-c2ccc(Cl)cc2)cc(-c2ccc(Cl)cc2)n(C(=O)c2ccccc2)c1=O
MCF7 [1]
  inhibition (INH): 90%
A549 [2]; a549
  IC50: Not Active
A549 [3]
  inhibition: inactive
MCF7 [4]; [7]
  IC50: 2.6 µg/mL (≈ 5.84 µM)
HepG2 [5]
  inhibition (INH): 87%
HepG2 [6]; [8]
  IC50: 3.75 µg/mL (≈ 8.42 µM)

## CC(=O)OC[C@H]1O[C@@H](n2c(-c3ccc(Cl)cc3)cc(-c3ccc(Cl)cc3)c(C#N)c2=O)[C@H](OC(C)=O)[C@@H](OC(C)=O)[C@@H]1OC(C)=O
MCF7 [1]
  inhibition (INH): 54%
A549 [2]; a549
  IC50: Not Active
A549 [3]
  inhibition: inactive
MCF7 [4]; [7]
  IC50: 6.3 µg/mL (≈ 9.38 µM)
HepG2 [5]
  inhibition (INH): 48%
HepG2 [6]; [8]
  IC50: 7.25 µg/mL (≈ 10.8 µM)

## N#Cc1c(-c2ccc(Cl)cc2)cc(-c2ccc(Cl)cc2)n([C@@H]2O[C@H](COC(=O)c3ccccc3)[C@@H](OC(=O)c3ccccc3)[C@H]2OC(=O)c2ccccc2)c1=O
MCF7 [1]
  inhibition (INH): 66%
A549 [2]; a549
  IC50: Not Active
A549 [3]
  inhibition: inactive
MCF7 [4]; [7]
  IC50: 5.9 µg/mL (≈ 7.51 µM)
HepG2 [5]
  inhibition (INH): 60%
HepG2 [6]; [8]
  IC50: 8 µg/mL (≈ 10.2 µM)

## CCn1c(-c2ccc(Cl)cc2)cc(-c2ccc(Cl)cc2)c(C#N)c1=O
MCF7 [1]
  inhibition (INH): 3%
A549 [2]; a549
  IC50: Not Active
A549 [3]
  inhibition: inactive
MCF7 [4]; [7]
  IC50: 19.7 µg/mL (≈ 53.4 µM)
HepG2 [5]
  inhibition (INH): 2%
HepG2 [6]; [8]
  IC50: 22.3 µg/mL (≈ 60.4 µM)

## C=CCn1c(-c2ccc(Cl)cc2)cc(-c2ccc(Cl)cc2)c(C#N)c1=O
MCF7 [1]
  inhibition (INH): 3%
A549 [2]; a549
  IC50: Not Active
A549 [3]
  inhibition: inactive
MCF7 [4]; [7]
  IC50: 19 µg/mL (≈ 49.8 µM)
HepG2 [5]
  inhibition (INH): 5%
HepG2 [6]; [8]
  IC50: 20 µg/mL (≈ 52.5 µM)

## N#Cc1c(-c2ccc(Cl)cc2)cc(-c2ccc(Cl)cc2)n([C@@H]2O[C@H](CO)[C@@H](O)[C@H](O)[C@H]2O)c1=O
MCF7 [1]
  inhibition (INH): 9%
A549 [2]; a549
  IC50: Not Active
A549 [3]
  inhibition: inactive
MCF7 [4]; [7]
  IC50: 14.2 µg/mL (≈ 28.2 µM)
HepG2 [5]
  inhibition (INH): 6%
HepG2 [6]; [8]
  IC50: 16.1 µg/mL (≈ 32 µM)
